Compounds with a hit are over-represented: about 4.2% of the library has one in this group of screens.
CHOP UPR activ – apoptotic UPR (CHOP) activation. activation, % at 10 µM. actives 0.34% (n = 330,000). CHO-CHOP luciferase reporter, luminescence; percent of tunicamycin response over DMSO baseline;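 active means at 10 µM dose, activation of 40% or more, normalized to positive control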;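 further: 100% = tunicamycin at 10 µg/mL and 0% = DMSO alone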
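assay system = CHO CHOP reporter cells | amount = 500 CHO-CHOP cells per well | buffer or medium = F12 with 10% FBS | incubation = 16-18 h cell attachment, then 6 h compound exposure, 37 °C | detection = luminescence read with Steady-Glo | read-out = percent activation relative to tunicamycin control | controls = tunicamycin high control, DMSO low control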
TMEM16A act – activates or potentiates the mouse TMEM16A chloride channel | Q8BHY3 | HEK293 TMEM16A/YFP-H148Q/I152L, iodide quench fluorescence; stronger effect = lower value | B-score at 10 µM | actives 0.3% (n = 340,000);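 active means fluorescence-ratio B-score plate-corrected deviation score at least 3 library SD below zero, with starting fluorescence score within 5 deviations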;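 further: channel opened by trigger with iodide after compound preincubation; score built on the fluorescence ratio of max minus min over baseline; more negative score means more quench and so TMEM16A activation or potentiation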
Target sequence (Q8BHY3 whole entry, looked up): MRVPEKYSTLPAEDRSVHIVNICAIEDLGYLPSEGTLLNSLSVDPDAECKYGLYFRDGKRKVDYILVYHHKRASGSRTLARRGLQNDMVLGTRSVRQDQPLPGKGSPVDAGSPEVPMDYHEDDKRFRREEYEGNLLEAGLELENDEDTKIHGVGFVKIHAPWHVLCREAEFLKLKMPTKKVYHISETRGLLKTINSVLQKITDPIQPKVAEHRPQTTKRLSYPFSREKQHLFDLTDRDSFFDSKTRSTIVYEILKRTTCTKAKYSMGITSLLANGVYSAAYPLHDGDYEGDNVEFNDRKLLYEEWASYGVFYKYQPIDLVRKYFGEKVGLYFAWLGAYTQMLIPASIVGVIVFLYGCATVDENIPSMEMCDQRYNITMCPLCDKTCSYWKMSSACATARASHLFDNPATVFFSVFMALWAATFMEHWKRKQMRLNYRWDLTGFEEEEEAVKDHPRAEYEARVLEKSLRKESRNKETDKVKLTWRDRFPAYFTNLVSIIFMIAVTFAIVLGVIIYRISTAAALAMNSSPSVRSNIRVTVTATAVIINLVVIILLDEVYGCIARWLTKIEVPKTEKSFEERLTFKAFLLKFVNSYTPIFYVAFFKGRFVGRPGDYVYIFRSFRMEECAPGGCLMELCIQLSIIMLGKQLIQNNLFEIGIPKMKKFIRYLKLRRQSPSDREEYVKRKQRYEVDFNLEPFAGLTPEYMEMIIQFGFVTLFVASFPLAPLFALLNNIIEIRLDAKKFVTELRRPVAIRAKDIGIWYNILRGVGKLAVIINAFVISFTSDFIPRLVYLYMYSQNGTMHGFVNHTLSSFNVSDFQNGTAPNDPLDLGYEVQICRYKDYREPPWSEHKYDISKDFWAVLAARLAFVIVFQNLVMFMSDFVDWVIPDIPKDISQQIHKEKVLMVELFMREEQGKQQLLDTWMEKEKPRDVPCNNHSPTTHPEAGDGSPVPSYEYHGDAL
XBP1 UPR activ – adaptive UPR (XBP1) activation; CHO-XBP1 luciferase reporter, IRE1-XBP1 UPR activation, luminescence; percent of tunicamycin response, DMSO as zero; activation, % at 20 µM; actives 0.33% (n = 330,000);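 active means versus positive control, 20 µM dose yields 30% or more activation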;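 further: 100% = tunicamycin at 10 µg/mL and 0% = DMSO only wells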
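Material: CHO cell line with stable XBP1 luciferase reporter; schedule: 16-18 h cell attachment at 37 °C, then 6 h compound exposure; signal: glow luminescence from Steady-Glo reagent; medium: serum-containing F12 medium, 10% FBS; benchmarks: tunicamycin 10 µg/mL and vehicle-only wells; read-out: percent activation relative to tunicamycin reference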
ANO1 block – mouse TMEM16A channel inhibition, primary screen. normalized B-score (activity score, 25-100; higher = stronger inhibition) at 10 µM. actives 1.2% (n = 310,000). HEK293 TMEM16A/YFP iodide influx fluorescence, ionomycin. AID 588511. Q8BHY3;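 active means ratio plate-corrected score three or more library SD toward inhibition, starting fluorescence score within five deviations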;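 further: score derived from kinetic fluorescence span divided by baseline fluorescence per well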
Hep lipid drop – modulators of hepatic lipid droplet formation | AML12 mouse hepatocytes, oleate lipid droplets, BODIPY imaging | inhibition, % at 6.5 µM | actives 0.4% (n = 240,000) | AID 1656;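 active means lipid droplet intensity inhibited by at least 50%, with more than 500 cells counted; inconclusive means wells with under 300 cells, treated as cytotoxic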
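Assay system: AML12 mouse liver cells | Compound dosing: One dose, 6.5 µM compound | Read-out basis: Droplet intensity reduction, % inhibition | Measured by: Fluorescence imaging, 20x objective, two fields per well | Schedule: Overnight treatment with compound plus oleate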
CHOP inh – blocks CHOP induction under ER stress | inhibition, % at 10 µM | CHO-K1 CHOP-promoter luciferase, tunicamycin-induced, 15-18 h | actives 3.8% (n = 220,000);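 active means compounds that reduced the stress-induced luciferase reporter signal by more than about 70% of percent inhibition, limit read from the data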;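 further: 0% = tunicamycin plus vehicle and 100% = wells without tunicamycin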
CHOP inh conf – confirmation of CHOP induction inhibitors; shares compounds with CHOP inh; CHO-CHOP promoter luciferase reporter, tunicamycin-induced, luminescence; inhibition, % at 10 µM; actives 45% (n = 2,100); AID 504437;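 active means mean of three repeat readings of reporter signal inhibition above a set limit, cut at about 70% in these data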;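 further: 0% = tunicamycin plus vehicle and 100% = wells lacking tunicamycin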
Numbers without * were called inactive; i = inactive; ? = inconclusive; nt = no result given.

SMILES	CHOP UPR activ	TMEM16A act	XBP1 UPR activ	ANO1 block	Hep lipid drop	CHOP inh	CHOP inh conf
COC(CNC(=O)CN1CCN(Cc2ccccc2F)C1=O)OC	1	i	0	i	-8	nt	nt
CCc1ccc2c(c1)cc(C)c1nnc(SCC(=O)Nc3cc(OC)c(OC)cc3C(=O)O)n12	-2	i	-1	i	9	35	nt
COc1ccc(-c2nc(CC(=O)Nc3cccc(S(=O)(=O)NC4=NCCC4)c3)cs2)cc1	0	i	-2	nt	nt	nt	nt
N#CC1=C(N)N2C(=C(C#N)C1c1cccc(Br)c1)Nc1ccccc12 (stereo not given)	1	i	14	i	-32	101*	105*
Cc1cccn2c(=O)c3cc(S(=O)(=O)c4ccccc4)c(=N)n(Cc4cccnc4)c3nc12	-1	i	5	i	-12	nt	nt
Clc1ccc(-c2n[nH]c3c2CCC3)cc1Cl	3	i	1	i	nt	98*	63
CCNC(=S)N/N=C/c1cc(Br)cc(Br)c1OC	-1	i	-1	i	1	102*	80*
CCCCCCCCn1ccc(=N)cc1	16	i	1	i	-4	62	nt
N#CC1=C(N)Oc2n[nH]c(-c3cccs3)c2C1C1CCCCC1 (stereo not given)	1	i	0	i	9	104*	37
CC1CC(C)CN(C(=O)/C=C/c2ccc(S(=O)(=O)N3CCOCC3)cc2)C1 (stereo not given)	0	i	-1	nt	nt	nt	nt
NC(=O)CSc1nc2ccccc2c(=O)n1-c1ccccc1	0	i	2	i	-3	nt	nt
O=C(NC1CCCCC1)C(c1ccco1)N(C(=O)c1csnn1)c1cccc(Cl)c1 (stereo not given)	-1	i	-3	i	-26	nt	nt
Cn1c(=O)c(C(=O)Nc2ncccc2O)c(O)c2ccccc21	0	i	1	i	nt	110*	84*
O=C(N/N=C/c1ccccc1Cl)c1n[nH]c2c1CCCC2	-9	i	-5	i	-5	107*	83*
Fc1ccc(-c2nn(-c3ccccc3)cc2CNCc2ccccc2)cc1	1	i	-4	i	0	101*	123*
O=Cc1cccc(OC(=O)c2ccc(Cl)cc2Cl)c1	5	nt	0	i	13	101*	10
Cc1cc(OCC(=O)NCC2CCC(C(=O)O)CC2)c2c(C)c(C)c(=O)oc2c1 (stereo not given)	-1	i	0	i	nt	nt	nt
C/C(CCc1oc2ccc(Br)cc2c1-c1ccc(C)o1)=N/O	-1	i	-1	i	6	97*	39
COc1ccc([N+](=O)[O-])cc1NS(=O)(=O)c1ccc(Cl)c(C(=O)Nc2sc3c(c2C#N)CCCCC3)c1	4	nt	2	i	-14	105*	52
O=C(c1ccc2nsnc2c1)N1CCN(c2ccc([N+](=O)[O-])cc2)CC1	0	i	-3	i	0	nt	nt
CCOc1ccc(CC(=O)N/N=C/c2sccc2C)cc1	1	i	-3	i	9	nt	nt
Cc1ccc(/C=N/NS(=O)(=O)c2ccc([N+](=O)[O-])cc2)o1	0	i	-1	i	7	18	nt
Cc1cc(C(=O)NNC(=S)NC(=O)/C=C/c2ccccc2Cl)n[nH]1	0	i	-2	i	17	108*	40
Cc1c(N)cccc1Cl	nt	i	nt	nt	nt	nt	nt
NC(=O)CC(NC(=O)Cc1cccc2ccccc12)c1ccc(NC2CCCCC2)c([N+](=O)[O-])c1 (stereo not given)	1	i	0	i	15	105*	13
Oc1ccccc1CN1CCCC(N2CCc3ccccc3C2)C1 (stereo not given)	-3	i	2	i	-12	nt	nt
Cc1cccc(NC(=O)c2ccc3c(c2)C(=O)N(Cc2cccnc2)C3=O)c1C	0	i	-4	i	6	nt	nt

Screens deposited in PubChem by several laboratories.
